Compound activity from PubChem.
HKDC1 inh: blocks human hexokinase HKDC1 activity | Q2TB90 | actives 0.16% (n = 340,000) | AID 493160 | inhibition, % at 20 µM | recombinant HKDC1, G6PDH/diaphorase resazurin coupled fluorescence;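 active means inhibition above about 35% when tested at 20 µM, limit read from the data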;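 further: plate controls were DMSO wells with enzyme for no effect and DMSO wells lacking enzyme for full effect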
Target sequence (Q2TB90 whole entry, looked up): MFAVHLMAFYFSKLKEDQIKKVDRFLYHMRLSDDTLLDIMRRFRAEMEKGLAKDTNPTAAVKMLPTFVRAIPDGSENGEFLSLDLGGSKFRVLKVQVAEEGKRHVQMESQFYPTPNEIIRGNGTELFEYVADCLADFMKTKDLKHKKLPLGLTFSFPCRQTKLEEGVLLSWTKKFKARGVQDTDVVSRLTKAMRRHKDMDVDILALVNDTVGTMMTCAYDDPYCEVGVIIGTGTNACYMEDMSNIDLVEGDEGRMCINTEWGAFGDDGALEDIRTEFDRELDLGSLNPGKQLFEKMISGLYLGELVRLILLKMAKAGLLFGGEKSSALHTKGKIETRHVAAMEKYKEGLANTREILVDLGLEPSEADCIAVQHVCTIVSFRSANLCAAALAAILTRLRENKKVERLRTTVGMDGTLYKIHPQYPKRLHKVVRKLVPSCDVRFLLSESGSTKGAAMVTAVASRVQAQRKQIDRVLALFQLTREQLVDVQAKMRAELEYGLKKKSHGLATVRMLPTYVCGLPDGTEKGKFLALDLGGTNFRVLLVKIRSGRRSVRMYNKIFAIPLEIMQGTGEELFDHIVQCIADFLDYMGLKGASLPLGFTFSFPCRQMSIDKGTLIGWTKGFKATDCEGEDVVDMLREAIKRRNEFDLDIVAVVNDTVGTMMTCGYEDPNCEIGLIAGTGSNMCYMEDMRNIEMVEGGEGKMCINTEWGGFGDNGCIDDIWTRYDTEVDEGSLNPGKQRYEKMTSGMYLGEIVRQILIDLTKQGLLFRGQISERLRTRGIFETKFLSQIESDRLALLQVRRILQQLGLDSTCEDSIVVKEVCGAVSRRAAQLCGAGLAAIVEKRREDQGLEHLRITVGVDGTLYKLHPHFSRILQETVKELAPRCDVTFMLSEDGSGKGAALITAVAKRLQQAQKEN
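Test system: Recombinant HKDC1 (HK5) hexokinase enzyme, produced in-house | Input: HKDC1 at 5 µg/mL | Buffer or medium: Tris pH 8.0 buffer with MgCl2, Tween-20, BSA, BME | Schedule: 90 min reaction incubation at room temperature, dark | Technique: Resazurin-to-resorufin fluorescence via G6PDH and diaphorase coupling, 525/613 nm | Controls: DMSO wells with and without enzyme mix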
G6PDH CS: counter-screen for G6PDH assay hits: L. mesenteroides G6PDH inhibition. Purified L. mesenteroides G6PDH, diaphorase/resazurin coupled fluorescence, 45 min. inhibition, % at 5 µM. actives 0.12% (n = 200,000). AID 1020; in the data active means inhibition above about 50%
Diaph inh CS: diaphorase inhibition or chemical oxidation counter-screen | diaphorase resazurin-to-resorufin fluorescence, NADH, 16 min; bacterial (C. kluyveri) enzyme, not human | inhibition, % at 20 µM | actives 0.69% (n = 190,000);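 active means primary screen inhibition at 20 µM above a set limit, cut at about 50% in these data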;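 further: plate controls were DMSO with full reaction for no effect and wells lacking NADH for full effect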
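Assay system: diaphorase enzyme from Clostridium kluyveri; Input: enzyme working solution with 0.14 U/mL diaphorase; Timing: 16 min at room temperature; Technique: resorufin fluorescence, excitation 544 nm, emission 590 nm; Benchmarks: positive control minus NADH, DMSO neutral control.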
PfGluPho inh: PfG6PD (Plasmodium falciparum) enzyme inhibition; AID 504690; actives 0.78% (n = 350,000); PfGluPho enzyme, NADPH resazurin-diaphorase fluorescence; inhibition, % at 20 µM;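 active means inhibition reaching at least a set limit at 20 µM in the primary screen, cut at about 59% in these data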;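 further: 0% = DMSO wells with substrate and 100% = DMSO wells lacking glucose-6-phosphate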
PfG6PD confirm: PfG6PD inhibition, single-dose confirmed; shares compounds with PfGluPho inh; recombinant PfGluPho, NADPH-diaphorase-resazurin fluorescence; inhibition, % at 20 µM; actives 34% (n = 2,400);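 active means inhibition of at least 50% at 20 µM in any single replicate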;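 further: 0% = DMSO with substrate and 100% = DMSO lacking glucose-6-phosphate substrate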
Diaph ctr 10uM: inhibits diaphorase or oxidizes, flagging false PfG6PD hits | shares compounds with PfGluPho inh | diaphorase-coupled resazurin reduction, fluorescence, NADPH 10 uM | inhibition, % at 20 µM | actives 39% (n = 820) | AID 504862;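 active means average inhibition reaching 50% or more with the compound at 20 µM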;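 further: resorufin red fluorescence formed as diaphorase reduces resazurin using NADPH; 0% = DMSO with enzyme and 100% = DMSO without enzyme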
Diaph ctr 30uM: inhibits diaphorase or oxidizes, flagging false PfG6PD hits. shares compounds with PfGluPho inh. Diaphorase/resazurin coupled assay, resorufin fluorescence, 30 uM NADPH. inhibition, % at 20 µM. actives 29% (n = 820);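 active means inhibition averaging 50% or more, tested at 20 µM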;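 further: 0% = DMSO with enzyme and 100% = DMSO wells lacking diaphorase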
The depositor's hits bear a star; nt = no result given. Most compounds without a hit are left out; they make up all but 1.3% or so of the library.

SMILES	HKDC1 inh	G6PDH CS	Diaph inh CS	PfGluPho inh	PfG6PD confirm	others
CCCCCC(=O)NC(NC(=S)NC1CCS(=O)(=O)C1)C(Cl)(Cl)Cl (configuration not stated)	-10.7	3.6	5.4	62.8*	0.4
O=C(Nc1cccc(Cl)c1)c1ccc(-n2cncn2)c([N+](=O)[O-])c1	-1.5	-26.6	10.3	60.7*	31.9
CC(=O)NCC1CCN(C(=O)C2CCC(=O)N(CCc3cccc(F)c3)C2)CC1 (configuration not stated)	-2.7	nt	nt	14.8	nt
O=C1C(=C(c2ccccc2)N2CCOCC2)Cc2ccccc21	nt	nt	nt	65.6*	21.6
O=C(CCSCCC(=O)NN=Cc1ccccc1)NN=Cc1ccccc1	3.6	nt	nt	71.7*	55.5*	Diaph ctr 10uM=49.4;Diaph ctr 30uM=45.2
CCCn1c(=N)n(CC(=O)c2ccc(Cl)cc2)c2ccccc21	-2.3	nt	nt	29.7	nt
COc1cc(O)c(NC(C)=O)c2nonc12	4.5	22.4	63.4*	64.1*	42.9
Cc1ccc(/C=C/C(=O)NCc2ccc3c(c2)OCO3)o1	-2.8	5.4	14.3	78.1*	30.2
CCc1ccc(Nc2nc(C)cc(C)n2)cc1	3.6	nt	nt	2.7	nt
COc1ccc(NC(=O)c2ccc(-n3cccn3)c([N+](=O)[O-])c2)cc1	-7.0	2.3	14.3	35.2	nt
COCCNC(=O)Cn1c(=O)n(CCCC(=O)NCc2ccc3c(c2)OCO3)c(=O)c2sccc21	-2.0	nt	nt	-3.7	nt
COc1ccc(CCNC(=O)CSc2nc3[nH]ncc3c(=O)n2-c2ccccc2OC)cc1OC	-6.0	4.3	-1.4	14.4	nt
Nc1nonc1-n1nnc(C(=O)N/N=C/c2cccc(F)c2)c1-c1ccc2c(c1)OCO2	0.6	nt	nt	105.8*	85.1*	Diaph ctr 10uM=74.7*;Diaph ctr 30uM=65.1*
CCOC(=O)C(C)On1c(-c2ccccc2)nc2ccc([N+](=O)[O-])cc21 (configuration not stated)	-2.6	14.7	19.7	61.6*	-9.8
O=C1c2ccccc2C(Nc2ccc3c(c2)OCO3)N1Cc1ccc2c(c1)OCO2 (configuration not stated)	6.6	-15.3	34.4	59.5*	44.3
CS(=O)(=O)c1ccccc1-c1nnc(NC(=O)C2=COCCO2)o1	-6.7	nt	nt	-5.3	nt
O=C(CN1CCCCC1)N1CCCc2c1c(=O)oc1ccc(OCc3ccccc3)cc21	2.3	-1.0	10.1	56.0	nt
O=C(N/N=C/c1cc2c(cc1Cl)OCO2)c1ccccn1	-2.8	nt	nt	-3.4	nt
C/C(=N\Nc1ccc([N+](=O)[O-])cc1)c1cccc(N)c1	4.1	10.0	14.2	111.4*	40.9
COc1cc(OC)c(C2CC(=O)N3CN(c4ccccc4C)CSC3=C2C#N)cc1OC (configuration not stated)	nt	7.4	47.7	nt	nt
O=C(Cc1ccccn1)c1ccc(Cl)cc1	-3.0	nt	nt	6.3	nt
Cc1cc2nc3s/c(=C/c4ccc(-c5ccccc5C(=O)O)o4)c(=O)n3c2cc1C	14.9	nt	nt	31.6	nt
Clc1ccc(C2=Nn3c(nnc3-c3cc(-c4ccccc4)n[nH]3)SC2)cc1	-10.9	-58.7	17.9	18.0	nt
COc1ccc(CN2C(=O)c3ccc(C(=O)O)cc3C2=O)cc1	-4.9	nt	nt	-22.4	nt
O=C(CNc1ccc(Br)cc1)NC(=O)NC1CCCCC1	7.7	nt	nt	19.7	nt
SMILES	HKDC1 inh	G6PDH CS	Diaph inh CS	PfGluPho inh	PfG6PD confirm	others
Cc1[nH][nH]c(=O)c1N=Nc1ccccc1Cl	-3.5	nt	nt	-14.9	nt
O=[N+]([O-])c1ccc2c(c1)-c1ccccc1C2O (configuration not stated)	nt	nt	nt	113.5*	97.3*	Diaph ctr 10uM=37.2;Diaph ctr 30uM=19.0
CCc1nnc(NC(=O)c2cccc(OC)c2)s1	-2.6	3.7	9.3	61.7*	42.4
CCn1c(N)c(C(=O)NCc2cccnc2)sc1=S	2.5	2.6	9.5	13.4	nt
CC(C)C(=O)N1CCN(c2ccc(NC(=O)c3ccc4c(c3)OCCO4)cc2Cl)CC1	-5.0	19.9	17.9	68.4*	29.0
CCSc1nc2cc(S(=O)(=O)N3CCOCC3)ccc2o1	-15.9	nt	nt	70.6*	49.9*	Diaph ctr 10uM=-17.7;Diaph ctr 30uM=-20.9
Cc1ccc(C(C)C)c(OCC(=O)NNC(=O)Cn2[nH]c(=O)c3ccccc3c2=O)c1	-6.3	nt	nt	0.2	nt
CC(C)(C)[C@H]1COC(=O)CCC/C=C/C[C@H](CC(=O)NCCO)C(=O)N1	-3.8	nt	nt	3.6	nt
CCOc1ccc2ccccc2c1/C=N/NC(=O)CC1(C)OCCCO1	-9.2	0.0	4.3	76.6*	57.4*	Diaph ctr 10uM=59.5*;Diaph ctr 30uM=55.4*
CC(=O)NCCC(=O)Nc1cc(S(=O)(=O)N2CCOCC2)ccc1N1CCCC1	-4.4	nt	nt	-2.5	nt
CC(C)[C@H](NC(=O)[C@H](Cc1ccccc1)n1c(=O)[nH]c2ccccc2c1=O)C(=O)N1CCC[C@H]1C(=O)O	1.2	nt	nt	2.2	nt
CC(=O)c1cccc(NC(=O)c2cccc3ccccc23)c1	-4.3	nt	nt	6.9	nt
CCOC(=O)N1CCN(C(=O)Nc2ccc3oc(C)nc3c2)CC1	-5.8	2.7	5.6	61.7*	-3.8
C/C(=N/Nc1ccccc1[N+](=O)[O-])c1ccc([N+](=O)[O-])cc1	-1.1	nt	nt	-0.8	nt
CN(C(=O)c1cccc(NC(=O)Cc2ccc(NC(=O)C3CCN(C(=O)C4CCC4)CC3)cc2)c1)C1CC1	-5.1	nt	nt	15.7	nt
CC(C)N(C(=O)[C@H]1C[C@H](CC(=O)NCC23CC4CC(CC(C4)C2)C3)C(=O)N2CCc3c([nH]c4cc(CCC(=O)N(C)C)ccc34)[C@]12C)C(C)C	15.8	nt	nt	19.0	nt
O=C(Nc1nc2c(s1)CCCC2)c1ccc(Br)s1	-7.4	5.1	13.1	68.4*	26.1
Cc1ccc(Cc2c(-c3ccc(F)cc3)nc3cc(C)ccn23)cc1	nt	nt	nt	71.3*	-10.6
CCC1(CC)NC(=O)N(CC(=O)OCC(=O)Nc2cc(OC)ccc2OC)C1=O	-5.0	nt	nt	1.1	nt
O=C(NC1CC1)c1cc(=S)[nH]c2ccccc12	-8.4	nt	nt	59.7*	9.5
O=C(NCC(=O)N1CCCCCC1)c1ccc(Br)cc1	-4.0	nt	nt	-0.4	nt
CCN(CC)CC(O)CNc1ccnc2c(Cl)ccc(Cl)c12 (configuration not stated)	-2.1	nt	nt	-7.1	nt
COc1ccccc1S(=O)(=O)n1cc(Cc2ccccc2)c(N)n1	-2.0	8.0	13.3	76.4*	7.1
NC(=S)Nc1cccc2cccnc12	4.0	4.5	-2.8	16.3	nt
CCOCCCNC(=O)CSc1nnc(-c2ccc(S(=O)(=O)N3CCCC3)cc2)n1C	-5.1	nt	nt	3.0	nt
Cc1ccc(/C=C/C(=O)NC2CCCCCCC2)o1	2.6	0.4	20.5	80.7*	51.8*	Diaph ctr 10uM=3.1;Diaph ctr 30uM=-2.5
C[C@@H]1CN([C@@H](C)CO)C(=O)c2cc(/C=C/c3ccccc3)cnc2O[C@@H]1CN(C)S(=O)(=O)c1ccc(F)cc1	nt	nt	nt	3.1	nt
c1cncc(CNc2ccc3c(c2)OCO3)c1	8.2	12.0	18.3	67.8*	58.1*	Diaph ctr 10uM=5.0;Diaph ctr 30uM=4.4
Cc1ccc(C(=O)Nc2sc(C)c(C)c2C(=O)c2ccccc2)cc1	-14.3	-20.3	11.1	81.9*	23.7
COc1cc(NC(=S)N2CCC(C(N)=O)CC2)cc(OC)c1	-12.0	7.8	18.7	4.0	nt
